Compound activity (PubChem)
In the library only some 27% were active in any assay of this set; here they are far more common.
CYP2C19 inh – inhibitors of human CYP2C19 | P33261 | 21% of 96,000 active | inhibition, % at 5 µM | AID 778 | CYP2C19 Supersomes, luciferin-H EGE luminescence, 30 min;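 active = CYP2C19 inhibition above a set limit at 5 µM in the primary screen, cut at about 50% in these data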;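 note: plate controls were negative control wells for no effect and 2.5 mM tranylcypromine positive control for full effect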
Cav32 inh – blocks human Cav3.2 T-type calcium channel; AID 449739; Cav3.2-expressing cells, Fluo-4 calcium fluorescence FDSS; hits give low values; O95180; 4% of 100,000 active; B-score at 10 µM;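 active = single-dose well whose peak fluorescence ratio is a statistical outlier from its plate by either plate-standardised score or position-corrected B-score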
Target sequence (O95180 whole entry, looked up): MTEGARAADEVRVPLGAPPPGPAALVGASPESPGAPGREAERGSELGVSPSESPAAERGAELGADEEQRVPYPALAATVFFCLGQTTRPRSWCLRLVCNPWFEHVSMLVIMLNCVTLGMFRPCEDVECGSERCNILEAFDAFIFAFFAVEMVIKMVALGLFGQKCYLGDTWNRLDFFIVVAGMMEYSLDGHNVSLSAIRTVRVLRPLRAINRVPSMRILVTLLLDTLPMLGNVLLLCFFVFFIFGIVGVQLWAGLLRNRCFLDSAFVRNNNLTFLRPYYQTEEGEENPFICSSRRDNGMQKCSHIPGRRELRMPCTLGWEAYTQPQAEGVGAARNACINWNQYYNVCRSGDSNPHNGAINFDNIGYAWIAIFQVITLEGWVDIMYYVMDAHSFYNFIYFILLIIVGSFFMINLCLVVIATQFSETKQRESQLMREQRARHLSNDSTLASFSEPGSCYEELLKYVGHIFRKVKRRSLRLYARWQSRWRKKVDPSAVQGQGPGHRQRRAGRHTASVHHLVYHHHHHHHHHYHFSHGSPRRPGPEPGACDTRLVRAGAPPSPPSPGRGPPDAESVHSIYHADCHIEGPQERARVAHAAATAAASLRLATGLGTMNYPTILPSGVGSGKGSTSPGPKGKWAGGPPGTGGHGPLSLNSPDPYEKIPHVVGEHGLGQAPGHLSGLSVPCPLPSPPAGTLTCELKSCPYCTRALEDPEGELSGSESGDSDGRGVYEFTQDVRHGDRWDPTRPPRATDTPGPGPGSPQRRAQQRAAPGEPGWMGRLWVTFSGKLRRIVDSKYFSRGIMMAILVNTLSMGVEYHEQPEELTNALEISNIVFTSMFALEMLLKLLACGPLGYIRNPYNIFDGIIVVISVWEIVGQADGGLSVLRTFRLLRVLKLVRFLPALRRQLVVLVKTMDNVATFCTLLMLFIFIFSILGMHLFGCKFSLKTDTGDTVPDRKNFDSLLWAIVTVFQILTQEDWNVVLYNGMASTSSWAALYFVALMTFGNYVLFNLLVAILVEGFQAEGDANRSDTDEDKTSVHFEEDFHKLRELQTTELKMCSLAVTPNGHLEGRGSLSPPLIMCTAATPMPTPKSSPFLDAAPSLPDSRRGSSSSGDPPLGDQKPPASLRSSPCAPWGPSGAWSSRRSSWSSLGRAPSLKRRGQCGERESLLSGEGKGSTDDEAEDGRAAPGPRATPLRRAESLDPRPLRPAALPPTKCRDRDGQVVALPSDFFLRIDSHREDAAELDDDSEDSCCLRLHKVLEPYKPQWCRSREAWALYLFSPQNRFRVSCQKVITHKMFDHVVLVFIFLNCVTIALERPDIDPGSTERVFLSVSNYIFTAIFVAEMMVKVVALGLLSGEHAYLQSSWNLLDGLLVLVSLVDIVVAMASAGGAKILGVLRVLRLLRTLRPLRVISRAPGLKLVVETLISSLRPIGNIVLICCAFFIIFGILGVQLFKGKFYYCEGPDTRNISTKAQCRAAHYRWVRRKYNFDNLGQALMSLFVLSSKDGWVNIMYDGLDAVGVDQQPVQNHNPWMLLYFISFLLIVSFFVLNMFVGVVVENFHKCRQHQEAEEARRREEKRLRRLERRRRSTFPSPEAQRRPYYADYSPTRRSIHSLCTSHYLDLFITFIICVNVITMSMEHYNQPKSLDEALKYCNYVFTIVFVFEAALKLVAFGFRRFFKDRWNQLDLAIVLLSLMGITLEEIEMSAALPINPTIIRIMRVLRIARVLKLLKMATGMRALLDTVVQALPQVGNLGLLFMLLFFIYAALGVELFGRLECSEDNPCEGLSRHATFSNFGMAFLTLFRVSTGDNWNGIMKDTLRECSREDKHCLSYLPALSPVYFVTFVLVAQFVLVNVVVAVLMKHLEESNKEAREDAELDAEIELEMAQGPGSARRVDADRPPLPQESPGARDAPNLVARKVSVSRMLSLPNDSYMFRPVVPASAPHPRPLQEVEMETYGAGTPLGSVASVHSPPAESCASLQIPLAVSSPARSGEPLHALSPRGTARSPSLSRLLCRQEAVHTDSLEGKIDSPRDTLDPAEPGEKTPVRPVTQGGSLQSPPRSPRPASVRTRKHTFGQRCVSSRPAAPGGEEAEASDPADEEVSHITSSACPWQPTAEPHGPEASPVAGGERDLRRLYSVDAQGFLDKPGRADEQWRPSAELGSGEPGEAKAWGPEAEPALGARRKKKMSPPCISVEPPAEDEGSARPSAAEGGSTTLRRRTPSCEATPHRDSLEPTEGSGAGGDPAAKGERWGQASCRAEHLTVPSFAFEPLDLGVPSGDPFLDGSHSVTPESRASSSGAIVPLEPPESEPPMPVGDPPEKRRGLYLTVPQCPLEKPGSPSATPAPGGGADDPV
CYP2C9 inh – inhibitors of human CYP2C9; inhibition, % at 5 µM; CYP2C9 Supersomes, luciferin-H conversion, luminescence; 20% of 96,000 active;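 active = blocking of liver enzyme CYP2C9 beyond about 50% at 5 µM, limit read from the data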
Rev-RRE block – inhibitors of HIV-1 Rev-RRE RNA interaction. P05866. Rev peptide-RRE RNA binding, FRET. inhibition, % at 8 µM. 0.79% of 97,000 active. AID 704;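 active = inhibition above the screen-wide mean plus 3 SD, cut at about 35% in these data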;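 note: 0% = median DMSO wells and 100% = median Neomycin B control wells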
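Test system: labelled RRE RNA duplex and labelled Rev peptide. Times: 5 min compound–RNA preincubation, then 15 min with peptide, 25 °C. Doses: single-dose 8 µM. Measured by: FRET, excitation 480 nm, emission 540 nm donor and 671 nm acceptor. Measure: % inhibition of FRET ratio versus controls.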
CYP2C9 activ – increases human cytochrome P450 2C9 activity | P11712 | activation factor at 5 µM | AID 1024 | recombinant CYP2C9, luciferin-H conversion, luminescence; hits give high values; factor 1 = untreated enzyme, 0 = blocked | 1.4% of 96,000 active;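 active = activation factor of 2 or more for CYP2C9 at a 5 µM dose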;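 note: 0 = sulfaphenazole-blocked wells and 1 = vehicle-only wells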
CYP2C19 activ – activators of human cytochrome P450 2C19; activation factor at 5 µM; AID 1025; recombinant CYP2C19, luciferin-H EGE luminescence; hits give high values; 0 = fully inhibited enzyme, 1 = untreated enzyme; P33261; 96,000 tested, under 10 active;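 active = activation factor of at least 2 at 5 µM in the primary screen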;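 note: 0 = wells with 2.5 mM tranylcypromine and 1 = vehicle-only wells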
* marks the source's active call; other numbers are inactive results; · = not tested or not shown.

SMILES	CYP2C19 inh	Cav32 inh	CYP2C9 inh	Rev-RRE block	CYP2C9 activ	CYP2C19 activ
CCOC(=O)c1sc(NC(=S)NC(=O)c2ccccc2Cl)c(C(=O)OCC)c1C	19	-1.5	41	6	0.6	0.8
COCCOc1ccc(C(F)(F)F)cc1Nc1nc2ccccc2o1	30	-1.4	38	·	0.6	0.7
CCN1CCN(c2c(Cl)cccc2NC(=O)c2ccc3c(c2)OCCO3)CC1	12	0.97	29	11	0.7	0.9
O=C(NNC(=S)Nc1ccccc1)c1ccncc1	70*	·	69*	7	0.3	0.3
O=S(=O)(Nc1ncn[nH]1)c1ccc(Cl)cc1	83*	·	1	9	1	0.2
CC1(C)Cc2c(C#N)c(N3CCN(C(=O)c4ccco4)CC3)nc(Cc3ccccc3)c2CO1	73*	-4.6*	95*	3	0	0.3
CCOC(=O)c1sc(=S)n(-c2ccc3c(c2)OCO3)c1N	64*	-2.8	3	3	1	0.4
Nc1[nH]c(=O)ncc1F	·	0.86	·	·	·	·
CCCN1CCN(C(=O)c2cn(CC(C)C)c(=O)c3cc(OC)c(OC)cc23)CC1	-6	·	11	-1	0.9	1.1
Cc1nc(C)c(C(=O)C2=C(O)C(=O)N(CCCn3ccnc3)C2c2ccccc2)s1 (stereo not given)	15	-0.086	21	4	0.8	0.9
COc1ccc2cnn(CCOc3ccccc3)c(=O)c2c1OC	25	·	-5	2	1	0.8
CCCCNC(=O)c1ccc2c(c1)N(CC)C(=O)CS2	25	-0.79	0	0	1	0.7
Cc1cc(C)cc(NC(=O)CSc2nc(N)c(NC(=O)c3cccs3)c(=O)[nH]2)c1	·	2.4	·	·	·	·
C/C(CC(=O)NCc1ccco1)=N\NC(=O)C(c1ccccc1)c1ccccc1	6	-1.6	51*	0	0.5	0.9
CCc1ccccc1S(=O)(=O)Cc1ccc(C(=O)NCc2ccc3c(c2)OCO3)o1	54*	0.87	95*	6	0	0.5
O=C1CC(NCCC2=CCCCC2)C(=O)N1c1cccc(Cl)c1Cl (stereo not given)	20	-3.4*	38	9	0.6	0.8
CCCCN1C(=O)NC2NC(=O)NC21 (stereo not given)	·	0.59	·	10	·	·
COc1ccc2nc(NC(=O)CSc3nc(C)cc(=O)[nH]3)sc2c1	22	1.7	52*	4	0.5	0.8
CCOC(=O)c1cc(-c2ccc(C)cc2)n(CCC(=O)NC(C)CC)c1C (stereo not given)	64*	-1.2	48	6	0.5	0.4
O=C1CC(c2ccccc2)CC(O)=C1C=NCCN1CCN(C(=O)Nc2ccccc2)CC1 (stereo not given)	27	-1.2	12	8	0.9	0.7
CC(C)CN(CC(C)C)c1nc(N)c(C#N)c(CC#N)c1C#N	69*	-2.6	86*	11	0.1	0.3
Cc1nc2ncnn2c(C)c1CCC(=O)NCc1ccco1	10	-0.23	2	3	1	0.9
O=C(OCN1C(=O)c2ccccc2C1=O)C1CCCCC1	4	0.0019	-13	4	1.1	1
CCC1(C)CC(C(CC(=O)O)c2ccc(C)cc2)CCO1 (stereo not given)	29	1.9	49	3	0.5	0.7
Cc1ccccc1CSCCNC(=O)CN(c1ccc2c(c1)OCO2)S(C)(=O)=O	64*	-4.3*	56*	-3	0.4	0.4
SMILES	CYP2C19 inh	Cav32 inh	CYP2C9 inh	Rev-RRE block	CYP2C9 activ	CYP2C19 activ
Cc1cc(/C=C(/C#N)c2cccc(F)c2)c(C)n1-c1cccnc1	89*	-2.2	99*	4	0	0.1
CCOC(=O)Cc1csc(SCC(=O)Nc2sc3c(c2C(N)=O)CCC3)n1	34	-1.2	50*	·	0.5	0.7
O=C(NCc1ccco1)c1ccc2c(c1)C(=O)c1ccccc1-2	45	-0.24	-15	-1	1.2	0.6
Cc1ccc(C(=O)Cn2cnc3ccccc3c2=O)cc1	·	-0.32	·	1	·	·
Cc1ccc(-c2cnc(NC(=O)c3cccc(Br)c3)s2)c(C)c1	-3	-2.1	33	11	0.7	1
CCC(C)OC(=O)c1[nH]c2c(c1C)C(=O)CC(c1ccc(N(C)C)cc1)C2 (stereo not given)	68*	-2.2	53*	·	0.5	0.3
CCOC(=O)CN(Cc1ccccc1)S(=O)(=O)c1ccc(NC(C)=O)cc1	48	-0.28	-5	4	1	0.5
CC(C)=CCCC(C)N(C=O)C(C)CCC=C(C)C (stereo not given)	·	-1.4	·	-3	·	·
Cc1ccc(Nc2nc(-c3sc(NC(=O)c4ccco4)nc3C)cs2)cc1	22	-0.05	28	4	0.7	0.8
Cc1ccc(-c2nn(C)c(=O)c3ccccc23)cc1S(=O)(=O)N1CCCC1	51*	·	63*	6	0.4	0.5
COCCN1Cc2cccc(C(=O)Nc3ccc(C)c(C)c3)c2C1=O	3	-1.5	41	-4	0.6	1
Cc1cccc(NC(=O)CSc2nc(-c3ccccc3)c(C#N)c(=O)[nH]2)c1C	41	·	93*	1	0.1	0.6
COc1ccccc1NC(=O)Nc1ccc2c(c1)OCCO2	82*	-0.18	54*	3	0.5	0.2
O=C(Nc1ccccc1Cl)c1cccc(NS(=O)(=O)c2ccccc2)c1	89*	-1.7	75*	5	0.2	0.1
COC(=O)CNC(c1ccccc1)c1cc(Br)ccc1NC(=O)OCc1ccccc1 (stereo not given)	43	-9.4*	74*	18	0.3	0.6
COc1ccc(/C=C/C(=O)NC(=S)NNC(=O)c2ccco2)cc1	·	-5.3*	·	-7	·	·
Cc1ccc(C2C(C#N)=C(N)Oc3nc(-c4ccccc4)[nH]c32)o1 (stereo not given)	10	-0.0061	25	-1	0.7	0.9
COc1ccc(OC)c(C(O)c2coc3ccc(O)c(CN4CCOCC4)c23)c1 (stereo not given)	58*	1.6	54*	·	0.5	0.4
Cc1cc2ncn(-c3ncnc4scc(-c5ccccc5)c34)c2cc1C	26	·	16	8	0.8	0.7
CC1CCCCC1NC(=O)CSc1nc2ccccc2c(=O)n1Cc1ccco1 (stereo not given)	14	·	4	·	1	0.9
Fc1ccc(-n2nnc(-c3ccnc4ccccc34)n2)cc1	·	-0.067	·	·	·	·
Nc1ccc(C(=O)c2ccc3c(c2)OCCO3)cc1N	·	1.5	·	11	·	·
CC(=O)c1c(C)n(CC(=O)NCc2ccc3c(c2)OCO3)c2ccccc12	75*	-2.9	59*	3	0.4	0.3
CCc1cccc2c(=O)c(C(=O)NCCN3CCOCC3)c[nH]c12	-14	0.17	-17	4	1.2	1.1
